Reference: ChEMBL document CHEMBL1145181, “Heterocyclic and phenyl double-bond-locked combretastatin analogues possessing potent apoptosis-inducing activity in HL60 and in MDR cell lines” (J Med Chem, 2005)
“And” between values parts separate entries of the source, which are not always exact repeats. Equal entries are not always repeated.

Assays:
[1] = tested on: HL-60; test: Inhibitory concentration to inhibit cell growth 50% was determined in HL60 cells; format: functional, cell-based; conditions: Homo sapiens
In short: (§1)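 Leukemia cells grown in RPMI 1640 with 10% FCS, penicillin, streptomycin and 2 mM L-glutamine at 37 °C, 5% CO2. Compounds from 20 mM DMSO stocks, final DMSO ≤0.5%. 2 × 10^5 cells in 1 mL were exposed to a range of concentrations for 48 h. Viable cells were counted by trypan blue on a hemocytometer and expressed as percent of control proliferation.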

[2] = tested on: HL-60; test: Concentration to induce apoptosis in 50% cells was determined in HL60 cells; format: functional, cell-based; conditions: Homo sapiens
[3] = tested on: HL-60; test: Percentage of mitosis after 8 hr exposure of HL60 cells to the compound at 1 uM; format: functional, Homo sapiens
In short: (§2)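 HL60 cells were exposed to compound for 8 h. Mitotic cells were then counted by fluorescence microscopy after acridine orange and ethidium bromide staining.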

[4] = Concentration required to inhibit cell growth 50% was determined in HL60R cell lines; format: functional, cell-based, Homo sapiens; in short: as §1
[5] = Therapeutic index (IC90/percentage of CFUGEMM inhibition) value after 14 days for bone marrow cells treated with compound at IC90; format: cell-based; conditions: human, 336 h
[6] = tested on: Osteoclast-like; test: Percentage of CFU-GEMM inhibition after 14 days for bone marrow cells treated with compound at IC90; format: functional, Homo sapiens
[7] = tested on: HuT78; test: Percentage of apoptotis in HUT78B1 cells after 48 h of exposure at 2 uM concentration; format: functional, Homo sapiens
In short: (§3)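 HUT78 (Fas-expressing) and HUT78B1 (nonfunctional death-domain-deleted Fas) cells were exposed to compound for 48 h. Apoptosis was scored morphologically by fluorescence microscopy after acridine orange/ethidium bromide staining, based on chromatin condensation and apoptotic bodies.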

[8] = tested on: HL-60; test: Percentage of apoptotis inhibition at 0.3 uM concentration was determined in HL60 cells in the presence of Fas-blocking monoclonal antibody; format: functional, Homo sapiens; parameters: scale not given: the % may be the effect or the level left
In short: (§4)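 HL60 cells (2 × 10^5) were pretreated for 2 h with Fas-blocking MoAb ZB4 or with caspase-9 inhibitor Z-LEHD-fmk (5 µM) before compound was added. Apoptosis was scored at 48 h by acridine orange/ethidium bromide morphology and expressed as percent inhibition.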

[9] = tested on: K562; test: Concentration to induce apoptosis in 50% cells was determined in K562ADR cell lines; format: functional, cell-based; conditions: Homo sapiens
[10] = Percentage of apoptotis in HUT78 cells after 48 h of exposure at 2 uM concentration; format: functional, Homo sapiens; conditions: in the assay text read “at IC90 concentration” for “at 2 uM concentration”; in short: as §3
[11] = tested on: HL-60; test: Concentration to induce apoptosis in 50% cells was determined in HL60R cell lines; format: functional, cell-based; conditions: Homo sapiens
[12] = tested on: HL-60; test: Percentage of apoptotis inhibition at 0.3 uM concentration was determined in HL60 cells in the presence of Z-LEHD-fmk inhibitor; format: functional, Homo sapiens; parameters: scale not given: the % may be the effect or the level left; in short: as §4
[13] = tested on: K562; test: Concentration required to inhibit cell growth 50% was determined in K562ADR cell lines; format: functional, cell-based; conditions: Homo sapiens; in short: as §1
[14] = tested on: K562; test: Concentration to induce apoptosis in 50% cells was determined in K562 cell lines; format: functional, cell-based; conditions: Homo sapiens
[15] = tested on: HL-60; test: Percentage of mitosis after 8 hr exposure of HL60 cells to the compound at 2.5 nM; format: functional, Homo sapiens; in short: as §2
[16] = tested on: Osteoclast-like; test: Percentage of CFU-GEMM inhibition value after 14 days for bone marrow cells treated with compound at IC90; format: functional, Homo sapiens
[17] = tested on: HL-60; test: Percentage of apoptotis inhibition at 2 uM concentration was determined in HL60 cells in the presence of Fas-blocking monoclonal antibody; format: functional, Homo sapiens; parameters: scale not given: the % may be the effect or the level left; in short: as §4
[18] = tested on: K562; test: Inhibitory concentration against K562ADR cell lines; format: functional, cell-based; conditions: Homo sapiens; in short: as §1
[19] = Inhibitory concentration against HL60R cell lines; format: functional, cell-based, Homo sapiens; conditions: hl-60; in short: as §1
[20] = tested on: HL-60; test: Percentage of apoptotis inhibition at 2 uM concentration was determined in HL60 cells in the presence of Z-LEHD-fmk inhibitor; format: functional, Homo sapiens; parameters: scale not given: the % may be the effect or the level left; in short: as §4
[21] = tested on: HL-60; test: Percentage of mitosis after 8 hr exposure of HL60 cells at 2 uM; format: functional, Homo sapiens; in short: as §2
[22] = tested on: HuT78; test: Percentage of apoptotis was determined in HUT78 cells after 48 h of exposure at 2 uM concentration; format: functional, Homo sapiens; in short: as §3
[23] = tested on: HL-60; test: Apoptotic concentration to induce apoptosis in 50% cells was determined in HL60R cell lines; format: functional, cell-based; conditions: Homo sapiens
[24] = tested on: HL-60; test: Percentage of apoptotis inhibition at 0.5 uM concentration was determined in HL60 cells in the presence of Z-LEHD-fmk inhibitor; format: functional, Homo sapiens; parameters: scale not given: the % may be the effect or the level left; in short: as §4
[25] = tested on: HL-60; test: Percentage of apoptotis inhibition at 0.5 uM concentration was determined in HL60 cells in the presence of Fas-blocking monoclonal antibody; format: functional, Homo sapiens; parameters: scale not given: the % may be the effect or the level left; in short: as §4

Question: Which IC50 [1] does the source give for `COc1ccc([C@H]2C(S(=O)(=O)c3ccccc3)=NO[C@@H]2c2cc(OC)c(OC)c(OC)c2)cc1O` here?
Answer: 15 µM

Question: What about the AC50 [2] of the same compound?
Answer: 25 µM

Question: For `COc1ccc(-c2cccnc2-c2cc(OC)c(OC)c(OC)c2)cc1O`, which IC50 [1] is on record?
Answer: 0.3 µM

Question: And the AC50 [2]?
Answer: 0.6 µM

Question: For `COc1ccc(-c2ccc(-c3cc(OC)c(OC)c(OC)c3)cc2)cc1O`, which IC50 [1] is on record?
Answer: 30 µM

Question: And the AC50 [2]?
Answer: 35 µM

Question: Which IC50 [1] does the source give for `COc1ccc(-c2cc(Cl)cnc2-c2cc(OC)c(OC)c(OC)c2)cc1O` here?
Answer: 0.5 µM

Question: And the AC50 [2]?
Answer: 0.8 µM

Question: What does the source list for `COC1=NO[C@@H](c2ccc(OC)c(O)c2)[C@H]1c1cc(OC)c(OC)c(OC)c1`?
Answer: Activity [3]: 17%; IC50 ([4]; Homo sapiens, HL60R): 0.25 µM; IC50 ([4]; hl60r): 0.25 µM; Ratio [5]: 2.5; IC50 [1]: 0.1 µM; CFU-GEMM [6]: 36%; Activity [7]: 60%; Activity [8]: 25%; AC50 [2]: 0.3 µM; AC50 [9]: 2 µM; Activity [10]: 80%; AC50 [11]: 0.75 µM; Activity [12]: 50%; IC50 [13]: 0.5 µM; AC50 [14]: 0.4 µM

Question: Which Ratio [5] does the source give for `COc1ccc(/C=C\c2cc(OC)c(OC)c(OC)c2)cc1O` [COMBRETASTATIN A4] here?
Answer: 2.4

Question: And the Activity [15]?
Answer: 88%

Question: What about the CFU-GEMM [16] of the same compound?
Answer: 37%

Question: Which results are given for `COc1ccc(-c2ccccc2-c2cc(OC)c(OC)c(OC)c2)cc1O`?
Answer: IC50 [1]: 20 µM; AC50 [2]: 30 µM

Question: What does the source list for `COc1ccc(C2CC(c3cc(OC)c(OC)c(OC)c3)=NO2)cc1O` (configuration not stated)?
Answer: IC50 [1]: 3.2 µM; AC50 [2]: 5.5 µM

Question: For `COc1ccc([C@@H]2ON=C(C)[C@@H]2c2cc(OC)c(OC)c(OC)c2)cc1O`, which IC50 [1] is on record?
Answer: 2 µM

Question: And the AC50 [2]?
Answer: 3.5 µM

Question: For `COc1ccc(-c2ncccc2-c2cc(OC)c(OC)c(OC)c2)cc1O`, which IC50 [1] is on record?
Answer: 5 µM

Question: And the AC50 [2]?
Answer: 10 µM

Question: Which IC50 [1] does the source give for `COc1ccc([C@@H]2C(C)=NO[C@@H]2c2cc(OC)c(OC)c(OC)c2)cc1O` here?
Answer: 2 µM

Question: What about the AC50 [2] of the same compound?
Answer: 3.5 µM

Question: Which IC50 [1] does the source give for `COc1ccc(-c2cc(-c3cc(OC)c(OC)c(OC)c3)no2)cc1O` here?
Answer: 3 µM

Question: And the AC50 [2]?
Answer: 4.5 µM

Question: Which Activity [17] does the source give for `COc1ccc([C@H]2ON=C(S(=O)(=O)c3ccccc3)[C@@H]2c2cc(OC)c(OC)c(OC)c2)cc1O` here?
Answer: 25%

Question: And the Ratio [5]?
Answer: 2.1

Question: What about the IC50 [1] of the same compound?
Answer: 0.9 µM

Question: What about the Activity [7] of the same compound?
Answer: 46%

Question: What about the IC50 [18] of the same compound?
Answer: 2 µM

Question: What about the IC50 [19] of the same compound?
Answer: 3 µM and 1 µM

Question: What about the Activity [20] of the same compound?
Answer: 71.5%

Question: What about the AC50 [2] of the same compound?
Answer: 2 µM

Question: And the AC50 [9]?
Answer: 8 µM

Question: What about the AC50 [11] of the same compound?
Answer: 5 µM

Question: What about the CFU-GEMM [16] of the same compound?
Answer: 42%

Question: What about the Activity [21] of the same compound?
Answer: 18%

Question: What about the Activity [22] of the same compound?
Answer: 70%

Question: And the AC50 [14]?
Answer: 2 µM

Question: For `COc1ccc(C2=NOC(c3cc(OC)c(OC)c(OC)c3)C2)cc1O` (configuration not stated), which IC50 [1] is on record?
Answer: 1.5 µM

Question: What about the AC50 [2] of the same compound?
Answer: 2.2 µM

Question: With `COC1=NO[C@H](c2cc(OC)c(OC)c(OC)c2)[C@@H]1c1ccc(OC)c(O)c1` as the compound, how does the Activity [3] read?
Answer: 15%

Question: What about the IC50 ([4]; hl60r) of the same compound?
Answer: 0.75 µM and 0.2 µM

Question: And the AC50 [23]?
Answer: 2 µM

Question: What about the Ratio [5] of the same compound?
Answer: 2.6

Question: And the IC50 [1]?
Answer: 0.25 µM

Question: And the Activity [7]?
Answer: 40%

Question: What about the AC50 [2] of the same compound?
Answer: 0.5 µM

Question: And the AC50 [9]?
Answer: 2 µM

Question: And the Activity [10]?
Answer: 75%

Question: And the Activity [24]?
Answer: 91.4%

Question: What about the IC50 [13] of the same compound?
Answer: 0.5 µM

Question: And the CFU-GEMM [16]?
Answer: 34%

Question: And the Activity [25]?
Answer: 57%

Question: What about the AC50 [14] of the same compound?
Answer: 0.4 µM

Question: With `COc1ccc(-c2cccc(-c3cc(OC)c(OC)c(OC)c3)c2)cc1O` as the compound, how does the IC50 [1] read?
Answer: 12 µM

Question: What about the AC50 [2] of the same compound?
Answer: 22 µM

Question: Which IC50 [1] does the source give for `COc1ccc(-c2cc(-c3cc(OC)c(OC)c(OC)c3)on2)cc1O` here?
Answer: 3 µM

Question: What about the AC50 [2] of the same compound?
Answer: 4 µM
